Assay results collected from several papers.
Protocols differ between the studies behind these lines.
Target: SRSF protein kinase 1 (SRPK1, Homo sapiens, UniProt Q96SB4)

O=c1[nH]c2ccccc2n1C1CCN(Cc2ccc(-c3[nH]c4cc5ncnc5cc4nc3-c3ccccc3)cc2)CC1
remaining signal (cell-free assay; 0.5 µM): 106%

COc1ncccc1-c1cnn2ccc(N3CCN(C(=O)OC(C)C)CC3)nc12
remaining binding (binding; competition with immobilised ligand; 1 µM): 19%

CC(C)(C)c1cc(C=C(C#N)C#N)cc(Br)c1O
remaining activity (enzyme activity; inhibitor; 0.5 µM): 101%

COc1cc(Nc2ncc(F)c(Nc3ccc4c(n3)NC(=O)C(C)(C)O4)n2)cc(OC)c1OC
inhibition (binding; 10 µM): 87%

Cn1cc(-c2cc(F)cc(N3CCn4c(cc5c4CCCC5)C3=O)c2CO)cc(Nc2ccc(N3CCN(C4COC4)CC3)cn2)c1=O
inhibition (enzyme activity; inhibitor; 0.1 µM): 14%

C#Cc1n[nH]c2c(-c3cn([C@@H](C)c4ccccn4)c(=O)[nH]c3=O)cc(F)cc12
inhibition (enzyme activity; inhibitor; 0.1 µM): 3.3%

Cc1nn(C)cc1-c1nc2c(N3CCN(Cc4ccc(Cl)cc4)CC3)c(Cl)cnc2[nH]1
remaining binding (binding; competition with immobilised ligand; 1 µM): 7.8%

Cn1cncc1[C@](O)(COc1ccc(C#N)cc1-c1ccc(OC(F)(F)F)cc1)c1ccc(C#N)cc1
remaining binding (cell-free assay; competition with immobilised ligand; 1 µM): 70%

Cn1cc(-c2cccc(N3CCc4c(sc5c4CC(C)(C)C5)C3=O)c2CO)cc(Nc2ccncn2)c1=O
inhibition (enzyme activity; inhibitor; 1 µM): 5%

C#Cc1n[nH]c2c(-c3cn([C@@H](C)c4ccccc4)c(=O)[nH]c3=O)cc(F)cc12
inhibition (enzyme activity; inhibitor; 0.1 µM): 3.1%
